Data on 8 compounds can be found in paper PMC9362842 (Bioconjugate chemistry, 2022).

In general, Kd refers to the free concentration of one partner at which half of the binding sites on the other are occupied at equilibrium, for simple one-to-one binding. Read a low Kd as higher affinity.

Read-outs that look alike come from different tables or passages of the source. Marks after values point to notes of the source that are not given here.

Series [1] relates to HepG2 (GPC3+) xenografts. Type of series: in vivo, athymic nude mice. The note with it: 100 nCi.
For series [2] the following is noted: cited from earlier work.
The conditions of series [3]: cited from earlier work. The source holds these as a separate data set.
The format of series [4] is physicochemical. The settings on record: pH 7.4, 25 °C, I = 0.1 M KCl; for pLa (−log [M]free): [M]total = 10^−6 M, [L]total = 10^−5 M. In short, it runs like this:
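Protonation constants of the free chelator are first determined by pH potentiometric titration (25 °C, 0.1 M KCl ionic strength), then La³⁺ stability constants (log KLaL) by the same method, all in triplicate. The fifth and sixth protonation constants are not determined over the pH ranges used. Conditional constants and pLa at pH 7.4 are calculated from the protonation and stability constants.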

Series [5] in a line: Hydrolytic stability of the -NCS group in pH 9.1 NaHCO3 buffer. Type of series: physicochemical.
The target of series [6] is GPC3 (Homo sapiens, UniProt P51654). Nature of the series: Bio-layer interferometry. In kind it is binding. The note with it: BLI, immobilized GPC3 antigen, global fit. A general note: Biolayer interferometry detects binding as a change in optical thickness at a sensor tip.

As for “[^225Ac]Ac-GC33-BZM: ^225Ac-labeled GC33-BZM antibody radioconjugate”, the “tumor uptake compared with ^225Ac[Ac]-GC33-M” value in series [1] (48 and 96 h) is given as “effectively indistinguishable”. Moreover, the tumor uptake entry in series [1] (48 and 96 h post-injection) was “clear, specific tumor uptake”.

In the case of `O=C(O)CN(CCN(CC(=O)O)CC(=O)O)CC(=O)O` [H4EDTA, ethylenediamine tetraacetic acid], in series [2] (0.1 M), the “log K1 (protonation constant)” value is listed as 10.17^e, the “log K2 (protonation constant)” value is recorded as 6.11^e, the “log K3 (protonation constant)” value is listed as 2.68^e and the “log K4 (protonation constant)” value is recorded as 2.00^e. In addition, the “log K5 (protonation constant)” value in series [2] (0.1 M) is reported as 1.5^e. Besides, in series [3] (0.1 M), the “log KLaHL” value is reported as 2.24 ^ e and the “log KLaL (La^3+ stability constant)” value is recorded as 15.46 ^ e. In addition, in series [4], the “pLa (−log [M]free)” value is reported as 13.62 and the “log K´La (conditional stability constant)” value (shortened to “log K´La”) worked out at 12.67.

Take `O=C(O)c1cccc(CN2CCOCCOCCN(Cc3cc(N=C=S)cc(C(=O)O)n3)CCOCCOCC2)n1` [H2macropa-NCS]: the “t1/2 of -NCS hydrolysis to the amine” value in series [5] (buffer, pH 9.1) is listed as 1.25 h. In series [5] (pH 9.1 NaHCO3 buffer, room temperature), the “time to complete hydrolysis to the amine” value is given as “approximately 5 h”.

In series [6], “GC33: glypican-3 (GPC3)-targeting antibody codrituzumab” returned a Kd of 0.042 nM.

For “GC33-BZM: H2BZmacropa-NCS conjugate of the antibody GC33”, the Kd in series [6] came out at 0.19 nM.

On to `O=C(O)CN1CCN(CC(=O)O)CCN(CC(=O)O)CCN(CC(=O)O)CC1` [H4DOTA, tetraazacyclododecane-1,4,7,10-tetraacetic acid], for which, in series [2] (0.1 M KCl), the “log K1 (protonation constant)” value is listed as 11.14^d, the “log K2 (protonation constant)” value is given as 9.69^d, the “log K3 (protonation constant)” value is on record as 4.84^d and the “log K4 (protonation constant)” value is given as 3.95^d. Besides, in series [3] (0.1 M KCl), the “log KLaHL” value is listed as 2.5(2) ^ d and the “log KLaL (La^3+ stability constant)” value was 21.7(1) ^ d. In series [4], the “pLa (−log [M]free)” value is listed as 16.62 and the “log K´La” value is on record as 15.67.

For `O=C(O)c1cccc(CN2CCOCCOCCN(Cc3cccc(C(=O)O)n3)CCOCCOCC2)n1` [H2macropa], in series [2] (0.1 M KCl), the “log K1 (protonation constant)” value is 7.41(1)^c, the “log K2 (protonation constant)” value is 6.85(1)^c, the “log K3 (protonation constant)” value was 3.32(1)^c and the “log K4 (protonation constant)” value was 2.36(1)^c. The “log K5 (protonation constant)” value in series [2] (0.1 M KCl) is 1.69(1)^c. The “log KLaHL” value in series [3] (0.1 M KCl) is given as 2.28(3) ^ c. Also, in series [4], the “pLa (−log [M]free)” value is reported as 15.58 and the “log K´La” value worked out at 14.63.

As for `O=C(O)CN(CCN(CC(=O)O)CC(=O)O)CCN(CC(=O)O)CC(=O)O` [H5DTPA, diethylenetriamine pentaacetic acid], in series [2] (0.1 M), the “log K1 (protonation constant)” value is 10.45^e, the “log K2 (protonation constant)” value is 8.53^e, the “log K3 (protonation constant)” value is reported as 4.28^e and the “log K4 (protonation constant)” value is 2.65^e. Also, the “log K5 (protonation constant)” value in series [2] (0.1 M) is listed as 1.82^e. For the same compound, in series [3] (0.1 M), the “log KLaL (La^3+ stability constant)” value is reported as 19.48 ^ e. Moreover, in series [4], the “pLa (−log [M]free)” value is on record as 16.22 and the “log K´La” value came out at 15.27.
